Consider twelve molecules from ChEMBL document CHEMBL1138311, “Design and synthesis of novel and potent inhibitors of the type II transmembrane serine protease, matriptase, based upon the sunflower trypsin inhibitor-1” (J Med Chem, 2007).

Experiment [1] can be described thus: Selectivity for human matriptase over bovine thrombin. Put shortly: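 Enzyme was preincubated with inhibitor before substrate addition. Matriptase substrate: t-Boc-Gln-Ala-Arg-AMC; thrombin substrate: N-tBoc-Leu-Arg-Arg-AMC. AMC release read at ex 360/em 480 nm over six to seven inhibitor concentrations. Ki from Dixon plots using two substrate concentrations.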

Experiment [2] addresses Prothrombin (Bos taurus, UniProt P00735). The experiment can be described thus: (§1) Inhibition of bovine thrombin. The method in brief: (§2)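 Room-temperature fluorogenic assay in 100 mM Tris-HCl (pH 8.5) with 100 mg/mL BSA. Enzyme and inhibitor were preincubated, then N-tBoc-Leu-Arg-Arg-AMC substrate was added. Hydrolysis was followed by fluorescence (ex 360 nm, em 480 nm) at six to seven inhibitor concentrations. Ki was taken from Dixon plots of two data sets at different substrate concentrations.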

Experiment [3] deals with Prothrombin (Bos taurus) (UniProt P00735). The description is as §1. Put shortly: as §2
The target in experiment [4] is T1, Suppressor of tumorigenicity 14 protein (Homo sapiens, UniProt Q9Y5Y6).
T1 sequence (Q9Y5Y6 whole entry): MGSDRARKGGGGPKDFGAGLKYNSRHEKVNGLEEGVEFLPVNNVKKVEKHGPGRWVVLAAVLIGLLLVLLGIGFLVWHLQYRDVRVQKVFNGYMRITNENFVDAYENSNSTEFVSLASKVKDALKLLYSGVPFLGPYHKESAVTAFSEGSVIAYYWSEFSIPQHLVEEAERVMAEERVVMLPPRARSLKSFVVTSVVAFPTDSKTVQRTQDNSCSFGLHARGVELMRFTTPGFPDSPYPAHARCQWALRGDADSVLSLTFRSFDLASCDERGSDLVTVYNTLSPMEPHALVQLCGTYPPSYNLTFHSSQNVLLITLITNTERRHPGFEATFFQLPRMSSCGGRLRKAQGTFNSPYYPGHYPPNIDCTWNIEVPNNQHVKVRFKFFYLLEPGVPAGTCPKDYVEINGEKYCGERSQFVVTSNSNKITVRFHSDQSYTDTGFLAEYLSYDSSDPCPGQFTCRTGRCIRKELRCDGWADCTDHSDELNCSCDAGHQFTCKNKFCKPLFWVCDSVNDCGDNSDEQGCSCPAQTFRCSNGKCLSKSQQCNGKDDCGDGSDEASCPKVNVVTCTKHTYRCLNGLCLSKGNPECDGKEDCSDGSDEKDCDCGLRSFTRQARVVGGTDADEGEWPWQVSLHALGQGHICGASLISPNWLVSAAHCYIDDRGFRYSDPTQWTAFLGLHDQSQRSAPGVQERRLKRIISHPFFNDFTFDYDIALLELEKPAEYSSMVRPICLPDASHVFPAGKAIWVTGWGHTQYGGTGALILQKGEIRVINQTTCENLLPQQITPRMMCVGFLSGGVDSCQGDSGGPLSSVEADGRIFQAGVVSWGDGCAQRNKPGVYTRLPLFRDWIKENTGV
The experiment can be described thus: Inhibition of human matriptase. Put shortly:
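Run at room temperature in 100 mM Tris-HCl (pH 8.5) with 100 mg/mL BSA. Enzyme and inhibitor were preincubated, then t-Boc-Gln-Ala-Arg-AMC was added and fluorescence read at ex 360 nm, em 480 nm over six to seven inhibitor concentrations. Ki came from Dixon plots at two substrate concentrations. A second format used purified matriptase with t-Boc-Gln-Ala-Arg-AFC in 100 mM Tris (pH 8.3) with BSA.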

The source made the active and inactive calls. The calls are words filed in the database; no cut-off is given here.

The Ki is the dissociation constant of the complex between target and ligand, obtained from inhibition or displacement. Low readings indicate a stronger hold on the target, high ones a looser hold on the target. With `CC[C@H](C)[C@@H]1NC(=O)[C@@H]2CCCN2C(=O)[C@@H]2CCCN2C(=O)[C@H]([C@@H](C)CC)NC(=O)[C@H](CO)NC(=O)[C@H](CCCCN)NC(=O)[C@H]([C@@H](C)O)NC(=O)[C@@H]2CSSC[C@H](NC1=O)C(=O)N[C@@H](Cc1c(F)c(F)c(F)c(F)c1F)C(=O)N1CCC[C@@H]1C(=O)N[C@@H](CC(=O)O)C(=O)NCC(=O)N[C@@H](CCCNC(=N)N)C(=O)N2`, the Ratio Ki in experiment [1] stood at 37.8. In experiment [2], this molecule came in with a Ki of 33.6 µM. As to `CC[C@H](C)[C@@H]1NC(=O)[C@@H]2CCCN2C(=O)[C@@H]2CCCN2C(=O)[C@H]([C@@H](C)CC)NC(=O)[C@H](CO)NC(=O)[C@H](CCCCN)NC(=O)[C@H]([C@@H](C)O)NC(=O)[C@@H]2CSSC[C@H](NC1=O)C(=O)N[C@@H](Cc1ccccc1)C(=O)N1CCC[C@@H]1C(=O)N[C@@H](CC(=O)O)C(=O)NCC(=O)N[C@@H](CCCNC(=N)N)C(=O)N2`, in experiment [1], the Ratio Ki stood at 50. `CC[C@H](C)[C@@H]1NC(=O)[C@@H]2CCCN2C(=O)[C@@H]2CCCN2C(=O)[C@H]([C@@H](C)CC)NC(=O)[C@H](CO)NC(=O)[C@H](CCCCN)NC(=O)[C@H]([C@@H](C)O)NC(=O)[C@H](CO)NC(=O)[C@H](CCCNC(=N)N)NC(=O)CNC(=O)[C@H](CC(=O)O)NC(=O)[C@H]2CCCN2C(=O)[C@H](Cc2ccccc2)NC(=O)[C@H](CO)NC1=O`: the Ratio Ki in experiment [1] is 0.38. The same molecule displayed a Ki in experiment [2] of 40.4 µM. Turning to `CC[C@H](C)[C@@H]1NC(=O)[C@@H]2CCCN2C(=O)[C@@H]2CCCN2C(=O)[C@H]([C@@H](C)CC)NC(=O)[C@H](CO)NC(=O)[C@H](CCCCN)NC(=O)[C@H]([C@@H](C)O)NC(=O)[C@@H]2CSSC[C@H](NC1=O)C(=O)N[C@@H](Cc1ccc3ccccc3c1)C(=O)N1CCC[C@@H]1C(=O)N[C@@H](CC(=O)O)C(=O)NCC(=O)N[C@@H](CCCNC(=N)N)C(=O)N2`, the Ratio Ki in experiment [1] turned out to be 36. Moreover, in experiment [2], the affinity, expressed as Ki, was 16.3 µM. As for `CC[C@H](C)[C@@H]1NC(=O)[C@@H]2CCCN2C(=O)[C@@H]2CCCN2C(=O)[C@H]([C@@H](C)CC)NC(=O)[C@H](CO)NC(=O)[C@H](CCCCN)NC(=O)[C@H]([C@@H](C)O)NC(=O)[C@@H]2CSSC[C@H](NC1=O)C(=O)N[C@@H](Cc1ccc(-c3ccccc3)cc1)C(=O)N1CCC[C@@H]1C(=O)N[C@@H](CC(=O)O)C(=O)NCC(=O)N[C@@H](CCCNC(=N)N)C(=O)N2`, the Ratio Ki in experiment [1] worked out at 25.6. In experiment [2], the affinity corresponds to a Ki of 25.6 µM. As for `CC[C@H](C)[C@@H]1NC(=O)[C@@H]2CCCN2C(=O)[C@@H]2CCCN2C(=O)[C@H]([C@@H](C)CC)NC(=O)[C@H](CO)NC(=O)[C@H](CCCCN)NC(=O)[C@H]([C@@H](C)O)NC(=O)[C@@H]2CSSC[C@H](NC1=O)C(=O)N[C@@H](Cc1ccccc1)C(=O)N1CCC[C@@H]1C(=O)N[C@@H](CC(=O)O)C(=O)NCC(=O)N[C@@H](Cc1ccc(NC(=N)N)cc1)C(=O)N2`, in experiment [1], the Ratio Ki came to 1.8. Also, affinity in experiment [2] was put at a Ki of 164 µM. Take `CC[C@H](C)[C@@H]1NC(=O)[C@@H]2CCCN2C(=O)[C@@H]2CCCN2C(=O)[C@H]([C@@H](C)CC)NC(=O)[C@H](CO)NC(=O)[C@H](CCCCN)NC(=O)[C@H]([C@@H](C)O)NC(=O)[C@@H]2CSSC[C@H](NC1=O)C(=O)N[C@@H](Cc1ccccc1)C(=O)N1CCC[C@@H]1C(=O)N[C@@H](CC(=O)O)C(=O)NCC(=O)N[C@@H](CCCCNC(=N)N)C(=O)N2`: the Ratio Ki in experiment [1] turned out to be 8.9. The same molecule had a Ki in experiment [2] of 7.63 µM.

Take `CC[C@H](C)[C@@H]1NC(=O)[C@@H]2CCCN2C(=O)[C@@H]2CCCN2C(=O)[C@H]([C@@H](C)CC)NC(=O)[C@H](CO)NC(=O)[C@H](CCCN)NC(=O)[C@H]([C@@H](C)O)NC(=O)[C@@H]2CSSC[C@H](NC1=O)C(=O)N[C@@H](Cc1ccccc1)C(=O)N1CCC[C@@H]1C(=O)N[C@@H](CC(=O)O)C(=O)NCC(=O)N[C@@H](CCCNC(=N)N)C(=O)N2`: in experiment [3], the result was inactive.

As for `CC[C@H](C)[C@@H]1NC(=O)[C@@H]2CCCN2C(=O)[C@@H]2CCCN2C(=O)[C@H]([C@@H](C)CC)NC(=O)[C@H](CO)NC(=O)[C@H](CCCNC(=N)N)NC(=O)[C@H]([C@@H](C)O)NC(=O)[C@@H]2CSSC[C@H](NC1=O)C(=O)N[C@@H](Cc1ccccc1)C(=O)N1CCC[C@@H]1C(=O)N[C@@H](CC(=O)O)C(=O)NCC(=O)N[C@@H](CCCNC(=N)N)C(=O)N2`, the Ratio Ki in experiment [1] is 0.18. Besides, the Ki in experiment [2] was determined as 0.86 µM. With `CC[C@H](C)[C@@H]1NC(=O)[C@@H]2CCCN2C(=O)[C@@H]2CCCN2C(=O)[C@H]([C@@H](C)CC)NC(=O)[C@H](CO)NC(=O)[C@H](CCCCN)NC(=O)[C@H]([C@@H](C)O)NC(=O)[C@@H]2CSCSC[C@H](NC1=O)C(=O)N[C@@H](Cc1ccccc1)C(=O)N1CCC[C@@H]1C(=O)N[C@@H](CC(=O)O)C(=O)NCC(=O)N[C@@H](CCCNC(=N)N)C(=O)N2`, the inhibition constant (Ki) in experiment [4] turned out to be 0.16 µM; in experiment [2], 10 µM. Moreover, in experiment [1], the Ratio Ki was 62.5. `CC[C@H](C)[C@@H]1NC(=O)[C@@H]2CCCN2C(=O)[C@@H]2CCCN2C(=O)[C@H]([C@@H](C)CC)NC(=O)[C@H](CO)NC(=O)[C@H](CCCCN)NC(=O)[C@H]([C@@H](C)O)NC(=O)[C@@H]2CSSC[C@H](NC1=O)C(=O)N[C@@H](Cc1ccccc1)C(=O)N1CCC[C@@H]1C(=O)N[C@@H](CC(=O)O)C(=O)NCC(=O)N[C@@H](CCCNC(N)=O)C(=O)N2`: the Ratio Ki in experiment [1] was determined as 37. Further, in experiment [2], the Ki came out at 827 µM. In the same order, the values of `CC[C@H](C)[C@@H]1NC(=O)[C@@H]2CCCN2C(=O)[C@@H]2CCCN2C(=O)[C@H]([C@@H](C)CC)NC(=O)[C@H](CO)NC(=O)[C@H](CCCCCN)NC(=O)[C@H]([C@@H](C)O)NC(=O)[C@@H]2CSSC[C@H](NC1=O)C(=O)N[C@@H](Cc1ccccc1)C(=O)N1CCC[C@@H]1C(=O)N[C@@H](CC(=O)O)C(=O)NCC(=O)N[C@@H](CCCNC(=N)N)C(=O)N2` are 1.6 and 45.6 µM.
